Series [1] is filed under the species Rattus norvegicus. The experiment in a line: Radioactivity distribution in lung of normal fischer rat after injection of [18F]-fluoro-2-methyl-2-(methylamino)propanoic acid after 30 min. Type of series: ADME, organism-based. Particulars: in vivo, 0.5 h. An outline of the steps: (§1)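 Male Fischer 344 rats (200–250 g), fed ad libitum, anesthetized with intramuscular ketamine:xylazine (1:1, 0.1 mL/100 g). About 85 μCi tracer in 0.3 mL sterile water was given by tail-vein catheter. Groups of four were killed at 5, 30, 60 or 120 min. Tissues were weighed and gamma-counted against dose standards, decay-corrected, and expressed as %ID/g (mean ± standard error).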

The species entered for series [2] is Rattus norvegicus. The experiment in a line: Radioactivity distribution in lung of normal fischer rat after injection of [18F]-fluoro-2-methyl-2-(methylamino)propanoic acid after 120 min. The format is ADME, organism-based. Particulars: in vivo, 2 h. An outline of the steps: as §1
The species named for series [3] is Rattus norvegicus. In words: Radioactivity distribution in liver of normal fischer rat after injection of [18F]-fluoro-2-methyl-2-(methylamino)propanoic acid after 5 min. The conditions noted are these: in vivo. Type of series: ADME, organism-based. An outline of the steps: as §1
Series [4] is filed under the species Rattus norvegicus. In words: Radioactivity distribution in liver of normal fischer rat after injection of [18F]-fluoro-2-methyl-2-(methylamino)propanoic acid after 30 min. Type of series: ADME, organism-based. The conditions noted are these: in vivo, 0.5 h. An outline of the steps: as §1
The species named for series [5] is Rattus norvegicus. The experiment in a line: Radioactivity distribution in blood of normal fischer rat after injection of [18F]-fluoro-2-methyl-2-(methylamino)propanoic acid after 30 min. Type of series: ADME, organism-based. The conditions noted are these: in vivo, 0.5 h. An outline of the steps: (§2)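 Normal male Fischer 344 rats (200–250 g), anesthetized with i.m. ketamine:xylazine (1:1), got ~85 μCi of tracer in 0.3 mL sterile water i.v. via tail-vein catheter. Groups of four were killed at 5, 30, 60 or 120 min. Tissues were weighed and gamma-counted against dose standards, and counts were decay-corrected to %ID/g. Results are mean ± standard error (n = 4), compared by one-way ANOVA.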

The species entered for series [6] is Rattus norvegicus. The experiment in a line: Radioactivity distribution in kidney of normal fischer rat after injection of [18F]-fluoro-2-methyl-2-(methylamino)propanoic acid after 30 min. Type of series: ADME, organism-based. Particulars: in vivo, 0.5 h. An outline of the steps:
as §2

The species named for series [7] is Rattus norvegicus. The experiment in a line: Radioactivity distribution in heart of normal fischer rat after injection of [18F]-fluoro-2-methyl-2-(methylamino)propanoic acid after 5 min. Type of series: ADME, organism-based. The conditions noted are these: in vivo. An outline of the steps:
as §2

Series [8] is filed under the species Rattus norvegicus. In words: Radioactivity distribution in kidney of normal fischer rat after injection of [18F]-fluoro-2-methyl-2-(methylamino)propanoic acid after 5 min. The conditions noted are these: in vivo. The format is ADME, organism-based. An outline of the steps: as §2
The species entered for series [9] is Rattus norvegicus. The experiment in a line: Radioactivity distribution in pancreas of normal fischer rat after injection of [18F]-fluoro-2-methyl-2-(methylamino)propanoic acid after 30 min. Type of series: ADME, organism-based. The conditions noted are these: in vivo, 0.5 h. An outline of the steps: as §1
The species named for series [10] is Rattus norvegicus. The experiment in a line: Radioactivity distribution in lung of normal fischer rat after injection of [18F]-fluoro-2-methyl-2-(methylamino)propanoic acid after 5 min. The format is ADME, organism-based. The conditions noted are these: in vivo. An outline of the steps: as §1
The species named for series [11] is Rattus norvegicus. In words: Radioactivity distribution in brain of normal fischer rat after injection of [18F]-fluoro-2-methyl-2-(methylamino)propanoic acid after 120 min. The format is ADME, organism-based. The conditions noted are these: in vivo, 2 h. An outline of the steps: as §2
Series [12] is filed under the species Rattus norvegicus. The experiment in a line: Radioactivity distribution in bone of normal fischer rat after injection of [18F]-fluoro-2-methyl-2-(methylamino)propanoic acid after 30 min. The format is ADME, organism-based, Bone element. Particulars: in vivo, 0.5 h. An outline of the steps: as §2
Series [13] is filed under the species Rattus norvegicus. The experiment in a line: Radioactivity distribution in muscle of normal fischer rat after injection of [18F]-fluoro-2-methyl-2-(methylamino)propanoic acid after 5 min. The format is ADME, organism-based, Muscle tissue. Particulars: in vivo. An outline of the steps:
as §1

The species entered for series [14] is Rattus norvegicus. In words: Radioactivity distribution in pancreas of normal fischer rat after injection of [18F]-fluoro-2-methyl-2-(methylamino)propanoic acid after 60 min. Type of series: ADME, organism-based. Particulars: in vivo, 1 h. An outline of the steps:
as §1

The species named for series [15] is Rattus norvegicus. In words: Radioactivity distribution in liver of normal fischer rat after injection of [18F]-fluoro-2-methyl-2-(methylamino)propanoic acid after 120 min. Type of series: ADME, organism-based. Particulars: in vivo, 2 h. An outline of the steps:
as §1

The species named for series [16] is Rattus norvegicus. The experiment in a line: Radioactivity distribution in blood of normal fischer rat after injection of [18F]-fluoro-2-methyl-2-(methylamino)propanoic acid after 120 min. The format is ADME, organism-based. Particulars: in vivo, 2 h. An outline of the steps:
as §2

Series [17] is filed under the species Rattus norvegicus. In words: Radioactivity distribution in spleen of normal fischer rat after injection of [18F]-fluoro-2-methyl-2-(methylamino)propanoic acid after 60 min. The format is ADME, organism-based. Particulars: in vivo, 1 h. An outline of the steps: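 Male Fischer 344 rats (200–250 g), fed ad libitum, under intramuscular ketamine:xylazine anesthesia, got ~85 μCi radiotracer in 0.3 mL sterile water by tail-vein catheter. Groups of four were killed at 5, 30, 60 or 120 min. Dissected tissues were weighed and gamma-counted with dose standards. Counts were decay-corrected and given as %ID/g, mean ± standard error. Tissues were compared by one-way ANOVA.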

The species entered for series [18] is Rattus norvegicus. In words: Radioactivity distribution in heart of normal fischer rat after injection of [18F]-fluoro-2-methyl-2-(methylamino)propanoic acid after 120 min. Type of series: ADME, organism-based. The conditions noted are these: in vivo, 2 h. An outline of the steps:
as §2

The species entered for series [19] is Rattus norvegicus. In words: Radioactivity distribution in tumor of tumor-bearing fischer rat after injection of [18F]-fluoro-2-methyl-2-(methylamino)propanoic acid after 120 min. Particulars: in vivo, 2 h.
Series [20] is filed under the species Rattus norvegicus. The experiment in a line: Radioactivity distribution in bone of normal fischer rat after injection of [18F]-fluoro-2-methyl-2-(methylamino)propanoic acid after 60 min. The format is ADME, organism-based, Bone element. The conditions noted are these: in vivo, 1 h. An outline of the steps: as §2
For series [21], the species on record is Rattus norvegicus. In words: Radioactivity distribution in spleen of normal fischer rat after injection of [18F]-fluoro-2-methyl-2-(methylamino)propanoic acid after 120 min. Type of series: ADME, organism-based. Particulars: in vivo, 2 h. An outline of the steps:
as §1

The species named for series [22] is Rattus norvegicus. The experiment in a line: Radioactivity distribution in brain of normal fischer rat after injection of [18F]-fluoro-2-methyl-2-(methylamino)propanoic acid after 5 min. Type of series: ADME, organism-based. The conditions noted are these: in vivo. An outline of the steps:
as §2

The species named for series [23] is Rattus norvegicus. The experiment in a line: Radioactivity distribution in brain of normal fischer rat after injection of [18F]-fluoro-2-methyl-2-(methylamino)propanoic acid after 60 min. Type of series: ADME, organism-based. The conditions noted are these: in vivo, 1 h. An outline of the steps: as §2
The species entered for series [24] is Rattus norvegicus. The experiment in a line: Radioactivity distribution in blood of normal fischer rat after injection of [18F]-fluoro-2-methyl-2-(methylamino)propanoic acid after 60 min. The conditions noted are these: in vivo, 1 h. The format is ADME, organism-based. An outline of the steps:
as §2

Several values for one entry are separate records, joined by “and”; a condition that tells them apart may be missing. Equal values may be shown once.

Take `CNC(C)(C[18F])C(=O)O.Cl` (centres undefined): the ID/g was 0.5% in the series filed under Rattus norvegicus [1]; 0.3% and 0.19% in the series filed under Rattus norvegicus [2]; 0.79% and 0.94% in the series filed under Rattus norvegicus [3]; 0.72% in the series listed under Rattus norvegicus [4]; 0.3% in the series listed under Rattus norvegicus [5]; 4.6% in the series listed under Rattus norvegicus [6]. Further, the ID/g in the series listed under Rattus norvegicus [7] is 0.22% and 0.34%; in the series listed under Rattus norvegicus [8], 8.12% and 9.33%; in the series listed under Rattus norvegicus [9], 3%; in the series filed under Rattus norvegicus [10], 0.53% and 0.61%; in the series filed under Rattus norvegicus [11], 0.03% and < 0.02%; in the series filed under Rattus norvegicus [12], 0.32%. The ID/g is 0.16% and 0.22% in the series listed under Rattus norvegicus [13]; 3.24% and 2.42% in the series filed under Rattus norvegicus [14]; 0.58% and 0.41% in the series listed under Rattus norvegicus [15]; 0.1% in the series listed under Rattus norvegicus [16]; 0.68% and 0.45% in the series filed under Rattus norvegicus [17]; 0.17% and 0.19% in the series filed under Rattus norvegicus [18]. The ID/g was 1.94% in the series listed under Rattus norvegicus [19]; 0.29% and 0.23% in the series listed under Rattus norvegicus [20]; 0.47% and 0.4% in the series filed under Rattus norvegicus [21]; 0.04% and < 0.032% in the series listed under Rattus norvegicus [22]; 0.03% and < 0.022% in the series filed under Rattus norvegicus [23]; 0.18% and 0.17% in the series listed under Rattus norvegicus [24].

These data come from ChEMBL document CHEMBL1135739, “Radiolabeled amino acids for tumor imaging with PET: radiosynthesis and biological evaluation of 2-amino-3-[18F]fluoro-2-methylpropanoic acid and 3-[18F]fluoro-2-methyl-2-(methylamino)propanoic acid” (J Med Chem, 2002).
